The target of series [1] is Histone deacetylase 3 (Homo sapiens) (UniProt O15379). Briefly: Inhibition of HDAC3 in human HL-60 cells assessed as increase in Ac-H3 level at 20 uM incubated for 24 hrs by Western blot analysis. It counts as cell-based. The essentials:
(§1)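 Compound given to HL-60 cells for 24 h at the stated concentrations, then lysed. Acetyl-histone H3 and acetyl-α-tubulin levels were read by Western blot, with total H3, α-tubulin or β-actin as references.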
Background: A western blot detects proteins with antibodies after separation by electrophoresis.

In series [2] the target is Histone deacetylase 3/Nuclear receptor corepressor 2 (HDAC3/NCoR2) (Homo sapiens, UniProt O15379). Briefly: Inhibition of C-terminal His-tagged recombinant human HDAC3 (1 to 428 residues)/N-terminal GST-tagged recombinant human NCoR2 (395 to 489 residues) co-expressed in baculovirus infected Sf9 cells using Boc-Lys(Ac)-AMC as substrate preincubated for 15 mins followed by substrate addition and measured after 60 mins by fluorescence based assay.

The target in series [3] is T1, Histone deacetylase 2 (Homo sapiens, UniProt Q92769). The experiment in a line: Inhibition of HDAC2 in human HL-60 cells assessed as increase in Ac-H3 level at 20 uM incubated for 24 hrs by Western blot analysis. It counts as cell-based. In short, it runs like this:
as §1

Series [4] concerns the target T2, Protein deacetylase HDAC6 (Homo sapiens, UniProt Q9UBN7).
T2 sequence (Q9UBN7 whole entry): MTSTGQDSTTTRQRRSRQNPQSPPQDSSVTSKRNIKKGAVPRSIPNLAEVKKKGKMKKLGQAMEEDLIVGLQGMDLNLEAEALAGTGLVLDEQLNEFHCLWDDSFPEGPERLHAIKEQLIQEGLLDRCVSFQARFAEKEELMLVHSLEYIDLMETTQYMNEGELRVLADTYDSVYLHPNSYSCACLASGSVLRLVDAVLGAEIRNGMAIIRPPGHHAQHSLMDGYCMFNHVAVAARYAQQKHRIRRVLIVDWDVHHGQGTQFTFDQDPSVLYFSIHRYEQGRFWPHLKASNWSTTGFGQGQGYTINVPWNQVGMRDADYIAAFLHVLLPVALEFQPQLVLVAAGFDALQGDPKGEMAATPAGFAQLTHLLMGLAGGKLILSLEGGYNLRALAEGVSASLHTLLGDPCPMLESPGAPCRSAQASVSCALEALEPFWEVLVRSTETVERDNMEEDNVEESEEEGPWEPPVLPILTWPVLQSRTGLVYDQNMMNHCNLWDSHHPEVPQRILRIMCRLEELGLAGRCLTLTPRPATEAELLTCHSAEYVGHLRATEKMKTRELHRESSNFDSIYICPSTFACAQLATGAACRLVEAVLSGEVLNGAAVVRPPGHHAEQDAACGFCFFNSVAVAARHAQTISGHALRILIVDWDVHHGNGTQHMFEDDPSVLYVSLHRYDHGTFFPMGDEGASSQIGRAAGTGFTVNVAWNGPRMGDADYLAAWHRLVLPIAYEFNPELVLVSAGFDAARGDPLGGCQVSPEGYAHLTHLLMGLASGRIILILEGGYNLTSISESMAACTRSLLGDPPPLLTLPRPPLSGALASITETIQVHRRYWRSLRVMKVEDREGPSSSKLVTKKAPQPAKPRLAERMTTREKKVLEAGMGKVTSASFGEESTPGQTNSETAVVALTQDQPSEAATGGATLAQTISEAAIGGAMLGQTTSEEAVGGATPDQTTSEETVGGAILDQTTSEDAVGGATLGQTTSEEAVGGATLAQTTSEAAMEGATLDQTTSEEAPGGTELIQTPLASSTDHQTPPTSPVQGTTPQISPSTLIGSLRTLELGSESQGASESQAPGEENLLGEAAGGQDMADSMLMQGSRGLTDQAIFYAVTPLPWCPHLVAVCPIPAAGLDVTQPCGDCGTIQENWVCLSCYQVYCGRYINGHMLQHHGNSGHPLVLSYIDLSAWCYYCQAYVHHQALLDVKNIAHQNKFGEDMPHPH
The experiment in a line: Inhibition of recombinant full length C-terminal FLAG-tagged human HDAC6 expressed in baculovirus infected Sf9 cells using Boc-Lys(Ac)-AMC as substrate preincubated for 15 mins followed by substrate addition and measured after 60 mins by fluorescence based assay.

For series [5], the system named is HL-60. Briefly: Growth inhibition of human HL-60 cells after 72 hrs by trypan blue dye based assay. It counts as functional. The following applies: for GI50: Homo sapiens, HL-60. In short, it runs like this: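 HL-60 leukemia cells were exposed to compound for 72 h. Growth inhibition is reported as IG50 (half the growth inhibition concentration), as means plus SD of three independent experiments.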

Series [6] deals with HL-60. Briefly: Induction of apoptosis in human HL-60 cells assessed as viable cells at 20 uM incubated for 24 hrs by propidium iodide and annexin-V FITC staining based FACS analysis (reference value: 93.9 %). The following applies: read-out: Activity. Type of series: functional.
The subject of series [7] is HL-60. Briefly: Induction of apoptosis in human HL-60 cells assessed as early apoptotic cells at 20 uM incubated for 24 hrs by propidium iodide and annexin-V FITC staining based FACS analysis (reference value: […]). It counts as functional.
The subject of series [8] is HL-60. The experiment in a line: Induction of apoptosis in human HL-60 cells assessed as late apoptotic cells at 20 uM incubated for 24 hrs by propidium iodide and annexin-V FITC staining based FACS analysis (reference value: 3.7 %). Type of series: functional. In general terms: In flow cytometry, cells or beads pass a laser one at a time.
The target in series [9] is T1, Histone deacetylase 2. The experiment in a line: Inhibition of recombinant full length C-terminal FLAG-tagged human HDAC2 expressed in baculovirus infected Sf9 cells using Boc-Lys(Ac)-AMC as substrate preincubated for 15 mins followed by substrate addition and measured after 60 mins by fluorescence based assay.
The target in series [10] is T3, Histone deacetylase 1 (Homo sapiens, UniProt Q13547). Briefly: Inhibition of recombinant full length C-terminal FLAG/His-tagged human HDAC1 expressed in baculovirus infected Sf9 cells using Boc-Lys(Ac)-AMC as substrate preincubated for 15 mins followed by substrate addition and measured after 60 mins by fluorescence based assay.
For series [11], the target named is T3, Histone deacetylase 1. The experiment in a line: Inhibition of HDAC1 in human HL-60 cells assessed as increase in Ac-H3 level at 20 uM incubated for 24 hrs by Western blot analysis. Type of series: cell-based. In short, it runs like this:
as §1

Series [12] deals with HL-60. The experiment in a line: Induction of apoptosis in human HL-60 cells assessed as necrotic cells at 20 uM incubated for 24 hrs by propidium iodide and annexin-V FITC staining based FACS analysis (reference value: 0.5 %). Type of series: functional.
The nature of series [13]: Toxicity in mouse LL/2 cells inoculated C57BL/6J mouse assessed as effect on body weight by measuring initial body weight at 25 mg/kg, ip administered for 12 days measured for every 2 days (reference value: 18.4 +/- 0.4 g). Type of series: organism-based. The following applies: in vivo, 288 h, time 12 day.
A short description of series [14]: Toxicity in mouse LL/2 cells inoculated C57BL/6J mouse assessed as effect on body weight by measuring end body weight at 25 mg/kg, ip administered for 12 days and measured for every 2 days (reference value: 18.1 +/- 0.2 g). Type of series: organism-based. The settings on record: in vivo, 288 h, time 12 day.
Series [15] can be described thus: Antitumor activity against mouse LL/2 cells inoculated in C57BL/6J mouse assessed as reduction of tumor weight at 25 mg/kg, ip administered for 12 days measured at day 14 (reference value: 0.98 +/- 0.07 g). Type of series: functional, Lewis lung carcinoma. The following applies: time 12 day.

Calls of active or inactive are those of the source. The calls are words filed in the database; no cut-off is given here. Where only a bound is given, the exact number is not on record here.

T3 sequence (Q13547 whole entry): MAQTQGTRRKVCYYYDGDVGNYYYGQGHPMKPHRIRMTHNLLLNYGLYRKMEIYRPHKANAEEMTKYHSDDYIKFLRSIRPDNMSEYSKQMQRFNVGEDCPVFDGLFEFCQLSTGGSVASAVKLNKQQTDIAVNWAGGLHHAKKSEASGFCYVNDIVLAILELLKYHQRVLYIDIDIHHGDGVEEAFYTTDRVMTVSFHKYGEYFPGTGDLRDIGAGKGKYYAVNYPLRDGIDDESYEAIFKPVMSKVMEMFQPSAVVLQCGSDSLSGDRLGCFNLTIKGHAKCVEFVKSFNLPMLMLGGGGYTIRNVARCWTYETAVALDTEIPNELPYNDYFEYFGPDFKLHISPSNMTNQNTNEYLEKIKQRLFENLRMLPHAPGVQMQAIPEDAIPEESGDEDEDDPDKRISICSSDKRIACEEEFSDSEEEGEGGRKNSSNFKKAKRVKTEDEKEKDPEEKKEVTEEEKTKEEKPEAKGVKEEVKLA
Chain of Histone deacetylase 3 (Homo sapiens) (O15379 whole entry): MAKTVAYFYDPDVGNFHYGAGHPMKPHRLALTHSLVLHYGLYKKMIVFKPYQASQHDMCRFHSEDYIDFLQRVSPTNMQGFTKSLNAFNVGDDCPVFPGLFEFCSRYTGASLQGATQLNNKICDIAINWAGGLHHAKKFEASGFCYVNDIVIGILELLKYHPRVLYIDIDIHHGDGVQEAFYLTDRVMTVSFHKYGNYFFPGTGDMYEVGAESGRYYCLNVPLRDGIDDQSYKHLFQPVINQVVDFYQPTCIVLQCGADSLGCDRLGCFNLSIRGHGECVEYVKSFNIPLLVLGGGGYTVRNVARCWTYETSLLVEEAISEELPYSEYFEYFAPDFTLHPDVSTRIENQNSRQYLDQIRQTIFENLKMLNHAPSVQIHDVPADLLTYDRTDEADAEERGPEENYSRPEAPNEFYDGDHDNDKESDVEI
Chain of Histone deacetylase 3/Nuclear receptor corepressor 2 (HDAC3/NCoR2) (O15379 whole entry, the tested form may be a part): as the sequence (O15379 whole entry) above
Chain of Histone deacetylase 3/Nuclear receptor corepressor 2 (HDAC3/NCoR2) (Q9Y618 whole entry, further chain, the tested form may be a part): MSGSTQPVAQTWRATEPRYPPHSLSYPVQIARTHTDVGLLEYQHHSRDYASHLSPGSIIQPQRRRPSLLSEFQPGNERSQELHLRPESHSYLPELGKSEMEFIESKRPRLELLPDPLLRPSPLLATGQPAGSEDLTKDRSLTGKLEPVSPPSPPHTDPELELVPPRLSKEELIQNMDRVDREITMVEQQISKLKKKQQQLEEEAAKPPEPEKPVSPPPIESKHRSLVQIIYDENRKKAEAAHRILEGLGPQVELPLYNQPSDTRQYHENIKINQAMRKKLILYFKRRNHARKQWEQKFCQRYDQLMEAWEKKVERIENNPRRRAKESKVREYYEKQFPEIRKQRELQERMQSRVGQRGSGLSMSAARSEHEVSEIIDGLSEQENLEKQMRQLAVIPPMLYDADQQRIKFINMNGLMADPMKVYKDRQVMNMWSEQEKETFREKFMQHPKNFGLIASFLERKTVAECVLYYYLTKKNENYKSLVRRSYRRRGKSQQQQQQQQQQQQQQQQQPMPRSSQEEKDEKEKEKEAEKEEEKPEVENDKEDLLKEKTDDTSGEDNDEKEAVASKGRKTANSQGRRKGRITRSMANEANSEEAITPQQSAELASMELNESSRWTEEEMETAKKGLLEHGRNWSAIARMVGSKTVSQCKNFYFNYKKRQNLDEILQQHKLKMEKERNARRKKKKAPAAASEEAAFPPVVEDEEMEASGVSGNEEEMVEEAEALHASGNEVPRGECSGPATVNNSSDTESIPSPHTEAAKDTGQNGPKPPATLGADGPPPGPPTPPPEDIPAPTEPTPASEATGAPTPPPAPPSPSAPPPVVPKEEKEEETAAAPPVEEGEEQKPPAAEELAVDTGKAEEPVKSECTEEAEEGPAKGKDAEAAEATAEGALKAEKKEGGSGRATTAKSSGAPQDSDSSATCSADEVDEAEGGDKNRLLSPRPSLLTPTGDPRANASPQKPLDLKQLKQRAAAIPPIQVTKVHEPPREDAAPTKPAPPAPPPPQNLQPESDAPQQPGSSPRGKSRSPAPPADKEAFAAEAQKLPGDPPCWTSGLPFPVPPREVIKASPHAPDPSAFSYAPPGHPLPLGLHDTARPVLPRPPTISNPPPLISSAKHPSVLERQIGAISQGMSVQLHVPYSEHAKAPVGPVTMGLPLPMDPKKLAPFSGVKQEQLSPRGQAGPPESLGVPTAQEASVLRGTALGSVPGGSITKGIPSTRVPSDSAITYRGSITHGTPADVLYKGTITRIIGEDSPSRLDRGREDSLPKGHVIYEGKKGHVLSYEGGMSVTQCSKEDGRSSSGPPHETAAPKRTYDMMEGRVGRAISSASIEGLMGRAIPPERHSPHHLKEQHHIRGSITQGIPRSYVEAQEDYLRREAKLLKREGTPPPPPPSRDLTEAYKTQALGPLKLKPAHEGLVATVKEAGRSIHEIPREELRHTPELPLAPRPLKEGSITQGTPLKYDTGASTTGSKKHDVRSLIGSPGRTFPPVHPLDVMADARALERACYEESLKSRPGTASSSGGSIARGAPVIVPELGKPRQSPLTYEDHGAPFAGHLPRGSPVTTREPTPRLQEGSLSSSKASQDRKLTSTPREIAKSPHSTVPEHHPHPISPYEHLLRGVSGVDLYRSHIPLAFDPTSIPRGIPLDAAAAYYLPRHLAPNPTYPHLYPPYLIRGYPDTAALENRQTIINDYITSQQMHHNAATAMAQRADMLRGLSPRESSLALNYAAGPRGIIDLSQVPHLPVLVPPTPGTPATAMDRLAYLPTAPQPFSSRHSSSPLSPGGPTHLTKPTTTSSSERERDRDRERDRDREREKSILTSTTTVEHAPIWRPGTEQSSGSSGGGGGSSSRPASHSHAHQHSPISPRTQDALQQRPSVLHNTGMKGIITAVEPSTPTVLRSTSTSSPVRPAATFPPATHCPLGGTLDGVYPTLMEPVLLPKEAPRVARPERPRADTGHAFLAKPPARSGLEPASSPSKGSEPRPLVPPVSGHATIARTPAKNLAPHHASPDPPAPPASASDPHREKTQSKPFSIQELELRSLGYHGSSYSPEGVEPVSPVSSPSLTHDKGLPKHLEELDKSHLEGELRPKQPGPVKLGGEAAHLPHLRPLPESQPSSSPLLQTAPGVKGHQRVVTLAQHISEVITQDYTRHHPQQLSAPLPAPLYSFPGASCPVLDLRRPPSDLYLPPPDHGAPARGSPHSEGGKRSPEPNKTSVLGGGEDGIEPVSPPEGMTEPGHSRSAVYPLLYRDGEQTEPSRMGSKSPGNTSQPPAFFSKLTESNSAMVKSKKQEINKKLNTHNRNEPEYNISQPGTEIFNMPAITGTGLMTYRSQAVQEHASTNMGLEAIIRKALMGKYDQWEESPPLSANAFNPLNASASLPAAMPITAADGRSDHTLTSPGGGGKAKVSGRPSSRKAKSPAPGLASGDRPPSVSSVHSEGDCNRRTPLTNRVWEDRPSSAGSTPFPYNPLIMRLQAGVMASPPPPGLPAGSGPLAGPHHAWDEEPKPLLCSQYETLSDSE
T1 sequence (Q92769 whole entry): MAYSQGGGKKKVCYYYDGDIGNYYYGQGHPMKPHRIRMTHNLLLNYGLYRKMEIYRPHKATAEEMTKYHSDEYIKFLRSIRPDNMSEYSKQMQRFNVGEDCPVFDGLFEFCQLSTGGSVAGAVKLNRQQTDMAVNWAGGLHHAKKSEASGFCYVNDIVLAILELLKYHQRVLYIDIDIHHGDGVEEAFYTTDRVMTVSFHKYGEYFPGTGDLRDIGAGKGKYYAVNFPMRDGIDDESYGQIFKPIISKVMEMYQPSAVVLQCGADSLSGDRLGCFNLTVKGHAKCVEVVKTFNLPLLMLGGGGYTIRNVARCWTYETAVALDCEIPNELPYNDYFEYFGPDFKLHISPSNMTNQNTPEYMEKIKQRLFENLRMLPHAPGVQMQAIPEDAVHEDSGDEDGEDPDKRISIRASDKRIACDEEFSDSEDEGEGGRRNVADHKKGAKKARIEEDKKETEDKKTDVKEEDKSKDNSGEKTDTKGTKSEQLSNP

Turning to `O=C(O)CCNC(=O)/C(Cc1ccc(O)c(Br)c1)=N/O`, the inhibition entry in series [1], in series [3] and in series [11] was “inactive” each time. For the same compound, the IC50 in series [2], in [4], in [9] and in series [10] was above 10 µM throughout. For the same compound, the GI50 (commonly the concentration that inhibits growth by half) in series [5] was 11.8 µM. For the same compound, the viability at 20 µM in series [6] was 94.2%. Besides, the figures for the Activity in [7], in series [8] and in series [12] were 2.2%, 3.4% and 0.2%, respectively.

As for `CCCNC(=O)/C(Cc1ccc(O)c(Br)c1)=N/O`, the inhibition entry in series [1], in [3] and in [11] was “inactive” throughout. Also, the concentration for half-maximal inhibition (IC50) in series [2], in series [4], in series [9] and in series [10] was above 10 µM each time. The compound also gave a GI50 in [5] of 13.5 µM. Besides, the viability at 20 µM in series [6] worked out at 95.5%. Also, the Activity is 1.8% in [7], 2.5% in series [8] and 0.2% in [12].

Regarding `O=C(CCCNC(=O)/C(Cc1ccc(O)c(Br)c1)=N/O)NO`, the IC50 (in general, the concentration at which inhibition is half-maximal) in series [2] was above 10 µM; in [4], above 10 µM; in series [9], above 10 µM; in series [10] it was 1.01 µM. This compound also had an IG50 in series [5] above 40 µM.

Consider `Nc1ccccc1NC(=O)CCCNC(=O)/C(Cc1ccc(O)c(Br)c1)=N/O`, for which the IC50 is 1.83 µM in [2], above 10 µM in [4], above 10 µM in series [9] and above 10 µM in series [10]. Moreover, in series [5], the IG50 is above 40 µM.

On to `Nc1ccccc1NC(=O)CCNC(=O)/C(Cc1ccc(O)c(Br)c1)=N/O`, for which the IC50 in series [2], in series [4], in series [9] and in series [10] was above 10 µM in each case. In series [5], this compound gave an IG50 above 40 µM.

As to `O=C(NCCO)/C(Cc1ccc(O)c(Br)c1)=N/O`, the inhibition result in series [1], in series [3] and in series [11] was “inactive” in each case. Moreover, the IC50 in series [2], in [4], in series [9] and in series [10] was above 10 µM in each case. Also, in series [5], the GI50 came out at 20 µM. For the same compound, the viability at 20 µM in series [6] turned out to be 94.4%. In addition, the Activity in series [7] turned out to be 1.7%; in [8], 3.7%; in series [12], 0.1%.

Regarding `CCCCNC(=O)/C(Cc1ccc(O)c(Br)c1)=N/O`, the IC50 in series [2], in series [4], in series [9] and in series [10] was above 10 µM in each case. Moreover, the concentration for 50% growth inhibition (GI50) in series [5] amounted to 36 µM.

As to `Nc1ccccc1NC(=O)CNC(=O)/C(Cc1ccc(O)c(Br)c1)=N/O`, the 50% inhibitory concentration (IC50) in [2], in [4], in series [9] and in series [10] was above 10 µM each time. In series [5], this compound returned an IG50 above 40 µM.

On to `Nc1ccccc1NC(=O)CCCCNC(=O)/C(Cc1ccc(O)c(Br)c1)=N/O`, for which the IC50 in series [2] is 1.43 µM; in [4] it was above 10 µM; in series [9] it was 9.76 µM; in series [10], above 10 µM. In series [5], this compound showed an IG50 above 40 µM.

`O=C(CCCCNC(=O)/C(Cc1ccc(O)c(Br)c1)=N/O)NO`: the IC50 was 0.249 µM in [2], 1.29 µM in [4], above 10 µM in series [9] and 0.436 µM in [10]. This compound also yielded an IG50 in series [5] above 40 µM.

For the compound `O=C(CNC(=O)/C(Cc1ccc(O)c(Br)c1)=N/O)NO`, the IC50 in series [2] was 1.23 µM; in series [4] it was above 10 µM; in series [9], 9.21 µM; in series [10] it was 2.93 µM. For the same compound, the IG50 in series [5] is above 40 µM.

Turning to `O=C(CCCCCCC(=O)Nc1ccccc1)NO` [VORINOSTAT], the Activity is given as 17.9 g in series [13], 18.1 g in series [14] and 0.55 g in series [15].
